Where a SMILES comes first, the peptide text is derived from it. Side-chain parts run from the residue outwards. [ ]: non-standard residue; d: D form. The star is where a group is joined. X1 = NC(=O)[C@H](CCCCNC(=O)c1ccc2c(c1)C(=O)OC21c2ccc3cc(O)ccc3c2Oc2c1ccc1cc(O)ccc21)N*; 2Nal = N[C@@H](Cc1ccc2ccccc2c1)C(=O)O; AEEA = NCCOCCOCC(=O)O
Assay: Drug uptake in human HeLa cells assessed as cytosolic entry efficiency measured as fluorescence at 5 uM incubated for 2 hrs by flow cytometry relative to CPP9 (100%)
Type: ADME, cell-based
In short: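 HeLa cells seeded 24 h earlier, given 5 μM naphthofluorescein-labelled peptide in DMEM with 1% or 10% FBS, 37 °C, 2 h. Cells DPBS-washed, trypsinized, flow cytometry with 633-nm excitation, APC channel, 10,000 live-cell events gated. Signal read as cytosolic entry because NF is non-fluorescent in acidic compartments; mean ± SD of three independent experiments, relative to CPP9 (100%).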

RFU	SMILES
34%	C[C@@H]1NC(=O)[C@H](CCCNC(=N)N)NC(=O)[C@H](CCC(=O)NCCOCCOCC(=O)N[C@@H](CCCCNC(=O)c2ccc3c(c2)C(=O)OC32c3ccc4cc(O)ccc4c3Oc3c2ccc2cc(O)ccc32)C(N)=O)NC(=O)[C@H](CCCNC(=N)N)NC(=O)[C@H](C)NC(=O)[C@H](CCCNC(=N)N)NC(=O)[C@H](Cc2ccccc2)NC(=O)[C@H](CCCNC(=N)N)NC(=O)[C@H](CCCNC(=N)N)NC(=O)[C@@H]2CCCN2C(=O)[C@H]2CCCN2C(=O)[C@@H](CCCNC(=N)N)NC(=O)[C@H](Cc2ccc3ccccc3c2)NC(=O)[C@H](Cc2ccccc2)NC1=O
14%	C[C@@H]1NC(=O)[C@H](CC(=O)O)NC(=O)[C@H](CCC(=O)NCCOCCOCC(=O)N[C@@H](CCCCNC(=O)c2ccc3c(c2)C(=O)OC32c3ccc4cc(O)ccc4c3Oc3c2ccc2cc(O)ccc32)C(N)=O)NC(=O)[C@H](CC(=O)O)NC(=O)[C@H](C)NC(=O)[C@H](CC(=O)O)NC(=O)[C@H](Cc2ccccc2)NC(=O)[C@H](CCCNC(=N)N)NC(=O)[C@H](CCCNC(=N)N)NC(=O)[C@@H]2CCCN2C(=O)[C@H]2CCCN2C(=O)[C@@H](CCCNC(=N)N)NC(=O)[C@H](Cc2ccc3ccccc3c2)NC(=O)[C@H](Cc2ccccc2)NC1=O
94%	C[C@@H]1NC(=O)[C@H](CCC(=O)NCCOCCOCC(=O)N[C@@H](CCCCNC(=O)c2ccc3c(c2)C(=O)OC32c3ccc4cc(O)ccc4c3Oc3c2ccc2cc(O)ccc32)C(N)=O)NC(=O)[C@H](Cc2ccccc2)NC(=O)[C@H](CCCNC(=N)N)NC(=O)[C@H](CCCNC(=N)N)NC(=O)[C@@H]2CCCN2C(=O)[C@H]2CCCN2C(=O)[C@@H](CCCNC(=N)N)NC(=O)[C@H](Cc2ccc3ccccc3c2)NC(=O)[C@H](Cc2ccccc2)NC1=O
84%	C[C@@H]1NC(=O)[C@H](CO)NC(=O)[C@H](C)NC(=O)[C@H](CO)NC(=O)[C@H](Cc2ccccc2)NC(=O)[C@H](CCCNC(=N)N)NC(=O)[C@H](CCCNC(=N)N)NC(=O)[C@@H]2CCCN2C(=O)[C@H]2CCCN2C(=O)[C@@H](CCCNC(=N)N)NC(=O)[C@H](Cc2ccc3ccccc3c2)NC(=O)[C@H](Cc2ccccc2)NC(=O)[C@H](CO)NC(=O)[C@H](C)NC(=O)[C@H](CO)NC(=O)[C@H](CCC(=O)NCCOCCOCC(=O)N[C@@H](CCCCNC(=O)c2ccc3c(c2)C(=O)OC32c3ccc4cc(O)ccc4c3Oc3c2ccc2cc(O)ccc32)C(N)=O)NC1=O
33%	C[C@@H]1NC(=O)[C@H](C)NC(=O)[C@H](Cc2ccccc2)NC(=O)[C@H](CCCNC(=N)N)NC(=O)[C@H](CCCNC(=N)N)NC(=O)[C@@H]2CCCN2C(=O)[C@H]2CCCN2C(=O)[C@@H](CCCNC(=N)N)NC(=O)[C@H](Cc2ccc3ccccc3c2)NC(=O)[C@H](Cc2ccccc2)NC(=O)[C@H](C)NC(=O)[C@H](C)NC(=O)[C@H](CCC(=O)NCCOCCOCC(=O)N[C@@H](CCCCNC(=O)c2ccc3c(c2)C(=O)OC32c3ccc4cc(O)ccc4c3Oc3c2ccc2cc(O)ccc32)C(N)=O)NC(=O)[C@H](C)NC1=O
8.3%	C[C@@H]1NC(=O)[C@H](C)NC(=O)[C@H](CCCNC(=N)N)NC(=O)[C@H](CCCNC(=N)N)NC(=O)[C@H](CCCNC(=N)N)NC(=O)[C@@H]2CCCN2C(=O)[C@H]2CCCN2C(=O)[C@H](Cc2ccccc2)NC(=O)[C@H](Cc2ccc3ccccc3c2)NC(=O)[C@H](Cc2ccccc2)NC(=O)[C@H](C)NC(=O)[C@H](C)NC(=O)[C@H](CCC(=O)NCCOCCOCC(=O)N[C@@H](CCCCNC(=O)c2ccc3c(c2)C(=O)OC32c3ccc4cc(O)ccc4c3Oc3c2ccc2cc(O)ccc32)C(N)=O)NC(=O)[C@H](C)NC1=O
32%	C[C@@H]1NC(=O)[C@H](C)NC(=O)[C@H](Cc2ccccc2)NC(=O)[C@H](CCCNC(=N)N)NC(=O)[C@@H](CCCNC(=N)N)NC(=O)[C@@H]2CCCN2C(=O)[C@H]2CCCN2C(=O)[C@H](CCCNC(=N)N)NC(=O)[C@H](Cc2ccc3ccccc3c2)NC(=O)[C@H](Cc2ccccc2)NC(=O)[C@H](C)NC(=O)[C@H](C)NC(=O)[C@H](CCC(=O)NCCOCCOCC(=O)N[C@@H](CCCCNC(=O)c2ccc3c(c2)C(=O)OC32c3ccc4cc(O)ccc4c3Oc3c2ccc2cc(O)ccc32)C(N)=O)NC(=O)[C@H](C)NC1=O
46%	C[C@@H]1NC(=O)[C@H](Cc2ccc3ccccc3c2)NC(=O)[C@H](Cc2ccccc2)NC(=O)[C@H](C)NC(=O)[C@H](CCC(=O)NCCOCCOCC(=O)N[C@@H](CCCCNC(=O)c2ccc3c(c2)C(=O)OC32c3ccc4cc(O)ccc4c3Oc3c2ccc2cc(O)ccc32)C(N)=O)NC(=O)[C@H](Cc2ccccc2)NC(=O)[C@H](CCCNC(=N)N)NC(=O)[C@H](CCCNC(=N)N)NC(=O)[C@@H]2CCCN2C(=O)[C@H](C)NC1=O (cyclo([2Nal]AAPRRFE([AEEA-X1])AF))
8%	C[C@@H]1NC(=O)[C@H](Cc2ccccc2)NC(=O)[C@H](CCCNC(=N)N)NC(=O)[C@H](CCCNC(=N)N)NC(=O)[C@@H]2CCCN2C(=O)[C@H]2CCCN2C(=O)[C@@H](CCCNC(=N)N)NC(=O)[C@H](Cc2ccc3ccccc3c2)NC(=O)[C@H](Cc2ccccc2)NC(=O)[C@H](CCC(=O)NCCOCCOCC(=O)N[C@@H](CCCCNC(=O)c2ccc3c(c2)C(=O)OC32c3ccc4cc(O)ccc4c3Oc3c2ccc2cc(O)ccc32)C(N)=O)NC1=O
21%	C[C@@H]1NC(=O)[C@H](C)NC(=O)[C@H](CCCNC(=N)N)NC(=O)[C@H](CCCNC(=N)N)NC(=O)[C@H](CCCNC(=N)N)NC(=O)[C@@H]2CCCN2C(=O)[C@H]2CCCN2C(=O)[C@H](CCCNC(=N)N)NC(=O)[C@H](Cc2ccc3ccccc3c2)NC(=O)[C@H](Cc2ccccc2)NC(=O)[C@H](C)NC(=O)[C@H](C)NC(=O)[C@H](CCC(=O)NCCOCCOCC(=O)N[C@@H](CCCCNC(=O)c2ccc3c(c2)C(=O)OC32c3ccc4cc(O)ccc4c3Oc3c2ccc2cc(O)ccc32)C(N)=O)NC(=O)[C@H](C)NC1=O
4.1%	C[C@@H]1NC(=O)[C@H](C)NC(=O)[C@H](Cc2ccccc2)NC(=O)[C@H](CCCNC(=N)N)NC(=O)[C@H](CCCNC(=N)N)NC(=O)[C@H](C)NC(=O)[C@H](C)NC(=O)[C@@H](CCCNC(=N)N)NC(=O)[C@H](Cc2ccc3ccccc3c2)NC(=O)[C@H](Cc2ccccc2)NC(=O)[C@H](C)NC(=O)[C@H](C)NC(=O)[C@H](CCC(=O)NCCOCCOCC(=O)N[C@@H](CCCCNC(=O)c2ccc3c(c2)C(=O)OC32c3ccc4cc(O)ccc4c3Oc3c2ccc2cc(O)ccc32)C(N)=O)NC(=O)[C@H](C)NC1=O
51%	C[C@@H]1NC(=O)[C@H](C)NC(=O)[C@H](Cc2ccccc2)NC(=O)[C@H](CCCNC(=N)N)NC(=O)[C@H](CCCNC(=N)N)NC(=O)[C@@H]2CCCN2C(=O)[C@H]2CCCN2C(=O)[C@H](CCCNC(=N)N)NC(=O)[C@@H](Cc2ccc3ccccc3c2)NC(=O)[C@H](Cc2ccccc2)NC(=O)[C@H](C)NC(=O)[C@H](C)NC(=O)[C@H](CCC(=O)NCCOCCOCC(=O)N[C@@H](CCCCNC(=O)c2ccc3c(c2)C(=O)OC32c3ccc4cc(O)ccc4c3Oc3c2ccc2cc(O)ccc32)C(N)=O)NC(=O)[C@H](C)NC1=O
22%	C[C@@H]1NC(=O)[C@H](C)NC(=O)[C@H](Cc2ccccc2)NC(=O)[C@H](CCCNC(=N)N)NC(=O)[C@H](CCCNC(=N)N)NC(=O)[C@@H]2CCCN2C(=O)[C@H]2CCCN2C(=O)[C@H](CCCNC(=N)N)NC(=O)[C@H](Cc2ccc3ccccc3c2)NC(=O)[C@H](Cc2ccccc2)NC(=O)[C@H](C)NC(=O)[C@H](C)NC(=O)[C@H](CCC(=O)NCCOCCOCC(=O)N[C@@H](CCCCNC(=O)c2ccc3c(c2)C(=O)OC32c3ccc4cc(O)ccc4c3Oc3c2ccc2cc(O)ccc32)C(N)=O)NC(=O)[C@H](C)NC1=O
5.7%	C[C@@H]1NC(=O)[C@H](C)NC(=O)[C@H](Cc2ccc3ccccc3c2)NC(=O)[C@H](CCCNC(=N)N)NC(=O)[C@H](CCCNC(=N)N)NC(=O)[C@@H]2CCCN2C(=O)[C@H]2CCCN2C(=O)[C@H](CCCNC(=N)N)NC(=O)[C@H](CCCNC(=N)N)NC(=O)[C@H](Cc2ccccc2)NC(=O)[C@H](C)NC(=O)[C@H](C)NC(=O)[C@H](CCC(=O)NCCOCCOCC(=O)N[C@@H](CCCCNC(=O)c2ccc3c(c2)C(=O)OC32c3ccc4cc(O)ccc4c3Oc3c2ccc2cc(O)ccc32)C(N)=O)NC(=O)[C@H](C)NC1=O
100%	N=C(N)NCCC[C@@H]1NC(=O)[C@H](Cc2ccc3ccccc3c2)NC(=O)[C@@H](Cc2ccccc2)NC(=O)[C@H](CCC(=O)NCCOCCOCC(=O)N[C@@H](CCCCNC(=O)c2ccc3c(c2)C(=O)OC32c3ccc4cc(O)ccc4c3Oc3c2ccc2cc(O)ccc32)C(N)=O)NC(=O)[C@@H](CCCNC(=N)N)NC(=O)[C@H](CCCNC(=N)N)NC(=O)[C@@H](CCCNC(=N)N)NC1=O
37%	C[C@@H]1NC(=O)[C@H](C)NC(=O)[C@H](Cc2ccccc2)NC(=O)[C@@H](CCCNC(=N)N)NC(=O)[C@H](CCCNC(=N)N)NC(=O)[C@@H]2CCCN2C(=O)[C@H]2CCCN2C(=O)[C@H](CCCNC(=N)N)NC(=O)[C@H](Cc2ccc3ccccc3c2)NC(=O)[C@H](Cc2ccccc2)NC(=O)[C@H](C)NC(=O)[C@H](C)NC(=O)[C@H](CCC(=O)NCCOCCOCC(=O)N[C@@H](CCCCNC(=O)c2ccc3c(c2)C(=O)OC32c3ccc4cc(O)ccc4c3Oc3c2ccc2cc(O)ccc32)C(N)=O)NC(=O)[C@H](C)NC1=O

Reference: ChEMBL document CHEMBL4665872, “Rational design of cell-permeable cyclic peptides containing a d-Pro-l-Pro motif” (Bioorg Med Chem, 2020)
